An excerpt weighted towards active compounds, which were near 2.7% of everything screened.
MsrA act: activators of bovine methionine sulfoxide reductase A. actives 0.3% (n = 360,000). purified bovine MsrA, absorbance read-out. AID 602163. activation, % at 10.6 µM; in the data active means activation above about 7.5%
ASAP1 GAP inh: blocks human ASAP1-stimulated Arf1 GTP hydrolysis. Q9ULH1. GDP FP detection. inhibition, % at 16.5 µM. actives 0.19% (n = 360,000). AID 624377; in the data active means inhibition above about 25%
Target sequence (Q9ULH1 325-724 limits assumed): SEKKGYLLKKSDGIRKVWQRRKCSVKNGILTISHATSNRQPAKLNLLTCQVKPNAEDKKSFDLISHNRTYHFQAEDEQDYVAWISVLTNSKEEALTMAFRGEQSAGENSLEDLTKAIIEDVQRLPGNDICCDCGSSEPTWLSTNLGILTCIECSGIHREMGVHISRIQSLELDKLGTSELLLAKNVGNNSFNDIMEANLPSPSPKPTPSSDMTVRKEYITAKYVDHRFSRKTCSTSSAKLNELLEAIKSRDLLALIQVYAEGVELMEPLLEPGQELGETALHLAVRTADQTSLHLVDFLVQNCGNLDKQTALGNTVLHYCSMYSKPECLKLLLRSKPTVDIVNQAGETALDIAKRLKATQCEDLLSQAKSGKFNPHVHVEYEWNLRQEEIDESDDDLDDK
ARFGAP1 inh: inhibits rat ARF GTPase activating protein 1. actives 0.26% (n = 360,000). Q62848. Arfgap1-stimulated ARF1 GTP hydrolysis, GDP FP detection. inhibition, % at 16.5 µM;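 active means inhibition above a per-plate limit, mean inhibition of low control wells plus 3 SD, cut at about 25% in these data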
Target sequence (Q62848 1-136 limits assumed): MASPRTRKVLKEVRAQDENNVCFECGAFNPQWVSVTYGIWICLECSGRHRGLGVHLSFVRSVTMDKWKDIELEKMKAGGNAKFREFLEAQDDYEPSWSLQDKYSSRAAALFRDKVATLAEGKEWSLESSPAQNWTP
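Repeats: one replicate per compound; assay system: rat Arfgap1 catalytic domain, aa 1-136; times: enzyme reaction 120 min at 25 °C after 20 min preincubation; detection: FP of antibody-bound GDP Alexa 633 tracer, ex 620/em 688 nm; benchmarks: high control wells lacking Arfgap1, low control full reaction with DMSO; reagent: human ARF1(Δ1-17)-GTP substrate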
Rev-erbA mod: Rev-erb alpha (human) modulation | AID 1259318 | P20393 | activity, % at 10 µM | Rev-erbα–FITC-DNA binding, fluorescence polarization, 90 min | actives 0.79% (n = 370,000);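 active means activity above about 14%, limit read from the data; passing the limit was not always enough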
MsrA inh: inhibitors of bovine MsrA; purified bovine MsrA, absorbance read-out; inhibition, % at 15.5 µM; actives 0.75% (n = 360,000); AID 651718; in the data active means inhibition above about 4.5%
HGIII-sPLA2 inh: Blocks human group III sPLA2 activity | inhibition, % at 12.2 µM | QFRET BODIPY PC-A2 liposome hydrolysis, fluorescence | actives 0.56% (n = 370,000) | AID 743126 | Q9NZ20;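 active means inhibition above mean plus 3 SD of compounds lying within the high and low control bounds, cut at about 19% in these data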
MsrA activ conf: confirmation of bovine methionine sulfoxide reductase A activators | shares compounds with MsrA act | activation, % at 10.6 µM | AID 602270 | purified bovine MsrA, absorbance read-out | actives 12% (n = 1,000); in the data active means activation above about 4%;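 further: enzyme coupled to thioredoxin and thioredoxin reductase with NADPH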
ASAP1 inh confirm: confirmation of human ASAP1 inhibitors. shares compounds with ASAP1 GAP inh. actives 37% (n = 620). ASAP1-stimulated Arf1 GTPase, GDP fluorescence polarization. inhibition, % at 16.5 µM. AID 624431;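 active means mean inhibition over triplicates exceeds the hit threshold derived for the earlier primary screening run, cut at about 25% in these data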
ARFGAP1 inh conf: confirmation of rat ARFGAP1 inhibitors; inhibition, % at 16.5 µM; shares compounds with ARFGAP1 inh; ARFGAP1-stimulated ARF1 GTP hydrolysis, GDP tracer FP; actives 30% (n = 890);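 active means average inhibition over triplicates above the hit cutoff set in the earlier primary screen, cut at about 25% in these data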
A number is an active result; - = inactive; . = no result shown.

SMILES	MsrA act	ASAP1 GAP inh	ARFGAP1 inh	Rev-erbA mod	MsrA inh	HGIII-sPLA2 inh	others
O=C1NC(=O)C(Sc2ccccc2[N+](=O)[O-])C(=O)N1	-	42	-	-	-	-
CCSc1nnc(C(N)Cc2ccccc2)o1 (configuration not stated)	-	29	-	-	-	-	ASAP1 inh confirm=-
Cc1nc2c(=O)n(C)c(=O)nc-2n(C)n1	18	-	-	-	-	-	MsrA activ conf=13
CCC(C)[C@H]1O[C@]2(C=C[C@@H]1C)C[C@@H]1C[C@@H](C/C=C(\C)[C@@H](O[C@@H]3C[C@H](OC)[C@H](O[C@H]4C[C@H](OC)[C@@H](O)[C@H](C)O4)[C@H](C)O3)[C@@H](C)/C=C/C=C3\CO[C@@H]4[C@H](O)C(C)=C[C@@H](C(=O)O1)[C@]34O)O2 (some centres not stated)	.	.	.	-	.	.
Clc1ccc(C(c2ccc(Cl)cc2)n2cc[n+](CC(OCc3ccc(Cl)cc3Cl)c3ccc(Cl)cc3Cl)c2)cc1 (configuration not stated)	-	-	28	-	-	-	ARFGAP1 inh conf=81
CC1=C2CCC3C(CC[C@]4(C)C(=O)CCC34)[C@@]2(C)CCC1=O (some centres not stated)	.	.	.	-	.	.
c1ccc(Cn2ccnc2)cc1	-	-	-	-	-	-
CC(C)(C)NCC(O)c1cc(Cl)c(N)c(C(F)(F)F)c1 (configuration not stated)	.	.	.	-	.	.
CCSc1nnc([C@@H](N)Cc2ccccc2)o1	-	-	-	-	-	-
CNc1ccc2nc3ccccc3[n+](C)c2c1	92	-	-	-	-	-	MsrA activ conf=74
O=C(NN=Cc1ccc(N(CCCl)CCCl)cc1)c1cccc([N+](=O)[O-])c1	-	-	-	-	-	-
C[n+]1c2ccccc2nc2ccc(NCCO)cc21	59	-	-	-	-	-	MsrA activ conf=51
COC1C(O)CC(OC2CC(Oc3cc4cc5c(c(O)c4c(O)c3C)C(=O)[C@@H](OC3CC(OC4CC(OC6CC(C)(O)C(OC(C)=O)C(C)O6)C(O)C(C)O4)C(O)C(C)O3)[C@H]([C@H](OC)C(=O)C(O)[C@H](C)O)C5)OC(C)C2OC(C)=O)OC1C (some centres not stated)	.	.	.	-	.	.
COP(=O)(OC)C(NC(C)=O)C(Cl)(Cl)Cl (configuration not stated)	-	26	-	-	-	-	ASAP1 inh confirm=-
c1ccc2c(CCNC3CCCCC3)c[nH]c2c1	-	-	-	-	-	-
CCN(CC)Cc1nccn1-c1ccc([N+](=O)[O-])cc1C(=O)c1ccccc1Cl	.	.	.	-	.	.
CCC1(C)CC(=O)NC(=O)C1	.	.	.	-	.	.
Cc1ccc(/C=C2\C(=O)NC(=O)N(Cc3ccccc3Cl)C2=O)o1	-	28	-	-	-	-	ASAP1 inh confirm=-
CN(c1ccc(OCC(=O)N2CCN(C/C=C/c3ccccc3)CC2)cc1)S(=O)(=O)c1cccs1	-	-	27	-	-	-	ARFGAP1 inh conf=-
Cc1nnc2n1-c1sc(CCC(=O)N3CCOCC3)cc1C(c1ccccc1Cl)=NC2	.	.	.	-	.	.
O=C(Nc1ccc(Cl)c(Cl)c1)c1ccco1	-	-	-	-	-	-
C=CCC1(C(C)CCC)C(=O)N=C(S)NC1=O (configuration not stated)	.	.	.	-	.	.
Cc1ccc(-n2c(O)c(/C=N/N3CCCCC3c3cccnc3)c(=O)[nH]c2=S)cc1 (configuration not stated)	-	-	-	-	4.5	-
CCCCn1c(O)c(/C=N/N2CCCCC2c2cccnc2)c(=O)[nH]c1=S (configuration not stated)	-	-	-	-	-	-
O=C1OC(c2ccc(O)c(S(=O)(=O)O)c2)(c2ccc(O)c(S(=O)(=O)O)c2)c2c(Br)c(Br)c(Br)c(Br)c21	.	.	.	-	.	.
SMILES	MsrA act	ASAP1 GAP inh	ARFGAP1 inh	Rev-erbA mod	MsrA inh	HGIII-sPLA2 inh	others
c1ccc2[nH]c(CCNC3CCCCC3)nc2c1	7.8	-	-	-	-	-	MsrA activ conf=-
CC(C)c1cccc(C(C)C)c1OCCn1ccnc1	14	-	-	-	-	-	MsrA activ conf=-
CN(C)c1ccc(/C=C/C=C2/C(=O)NC(=O)N(c3ccccc3)C2=O)cc1	-	28	-	-	-	-
S=C(SSC(=S)N1CCCCC1)N1CCCCC1	.	.	.	-	.	.
CCOC(=O)/C=C(C)/C=C/CC(C)CCCC(C)C (configuration not stated)	.	.	.	-	.	.
CCOC(=O)c1c(N)n(CCCOC(=O)c2ccco2)c2nc3ccccc3nc12	11	-	-	-	-	-	MsrA activ conf=-
C=C1C(=O)[C@@]23C[C@H]4[C@@H]5[C@@]6(C)CCC[C@@]57[C@@H]2[C@@H](O)[C@@H]1C[C@H]3[C@H]7N4C6	26	-	-	-	-	-	MsrA activ conf=17
CC(C)=CC1C(C(=O)OC(C#N)c2cccc(Oc3ccccc3)c2)C1(C)C (configuration not stated)	.	.	.	-	.	.
C[C@]12CC[C@@H](O)C[C@@H]1CC[C@@H]1[C@@H]2CC[C@]2(C)C(=O)[C@H](O)C[C@@H]12	19	.	.	.	.	.	MsrA activ conf=-
O=c1c2ccccc2[se]n1-c1ccccc1	20	-	-	-	-	-
C[C@@H]1O[C@@H](O[C@H]2C[C@@H](O)[C@]3(CO)C4C(CC[C@]3(O)C2)[C@@]2(O)CC[C@H](C3=CC(=O)OC3)[C@@]2(C)C[C@H]4O)[C@H](O)[C@H](O)[C@H]1O (some centres not stated)	.	.	.	-	.	.
CCOC(=O)c1c(NS(=O)(=O)c2ccccc2)n(CCCOC)c2nc3ccccc3nc12	-	-	34	-	-	-	ARFGAP1 inh conf=-
O=C(O)c1cccc(NC(=O)N2C[C@H]3C[C@@H](C2)c2cccc(=O)n2C3)c1	8.9	-	-	-	-	-	MsrA activ conf=-
COc1cc(N2CCOCC2)ccc1C=C1C(=O)NC(=O)NC1=O	-	-	-	-	-	-
CCn1nc(-c2ccccc2)nc2c(=O)n(C)c(=O)nc1-2	37	.	.	.	.	.
O=C1C(=O)c2ccccc2-c2ccccc21	49	-	-	-	-	-
CC(C)C[C@@H](CN)CC(=O)O	.	.	.	-	.	.

Screening results: PubChem, several laboratories
